Experimental data reported in ChEMBL document CHEMBL4052595, “Application of Residual Dipolar Couplings and Selective Quantitative NOE to Establish the Structures of Tetranortriterpenoids from Xylocarpus rumphii” (J Nat Prod, 2017).
Activity calls are given as the source filed them.

Experiments:
Format in all cases: functional, cell-based
[1] = test system: HL-60(TB); assay: Growth inhibition of human HL-60(TB) cells at 10^-5 M incubated for 48 hrs by sulforhodamine B assay
Outline: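 Run in the NCI59 cell-line one-dose screen, with each compound tested at a single concentration of 1 × 10−5 M.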

[2] = test system: KM12; assay: Growth inhibition of human KM12 cells at 10^-5 M incubated for 48 hrs by sulforhodamine B assay
Outline: (§1)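 Run in the NCI59 one-dose cell-line screen, with each compound tested at a single concentration of 1 × 10−5 M.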

[3] = test system: OVCAR-5; assay: Growth inhibition of human OVCAR5 cells at 10^-5 M incubated for 48 hrs by sulforhodamine B assay; outline: as §1
[4] = test system: SR; assay: Growth inhibition of human SR cells at 10^-5 M incubated for 48 hrs by sulforhodamine B assay; outline: as §1
[5] = test system: SW-620; assay: Growth inhibition of human SW620 cells at 10^-5 M incubated for 48 hrs by sulforhodamine B assay
Outline: (§2)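 Tested at a single concentration of 1 × 10−5 M as part of the NCI59 cell-line one-dose screen.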

[6] = test system: NCI-H522; assay: Growth inhibition of human NCI-H522 cells at 10^-5 M incubated for 48 hrs by sulforhodamine B assay; outline: as §1
[7] = test system: A549; assay: Growth inhibition of human A549/ATCC cells at 10^-5 M incubated for 48 hrs by sulforhodamine B assay; outline: as §1
[8] = test system: A498; assay: Growth inhibition of human A498 cells at 10^-5 M incubated for 48 hrs by sulforhodamine B assay; outline: as §1
[9] = test system: TK-10; assay: Growth inhibition of human TK10 cells at 10^-5 M incubated for 48 hrs by sulforhodamine B assay; outline: as §2
[10] = test system: SK-MEL-2; assay: Growth inhibition of human SK-MEL-2 cells at 10^-5 M incubated for 48 hrs by sulforhodamine B assay; outline: as §1
[11] = test system: RPMI-8226; assay: Growth inhibition of human RPMI8226 cells at 10^-5 M incubated for 48 hrs by sulforhodamine B assay; outline: as §1
[12] = test system: BT-549; assay: Growth inhibition of human BT549 cells at 10^-5 M incubated for 48 hrs by sulforhodamine B assay; outline: as §1
[13] = test system: SF-268; assay: Growth inhibition of human SF268 cells at 10^-5 M incubated for 48 hrs by sulforhodamine B assay; outline: as §1
[14] = test system: CAKI-1; assay: Growth inhibition of human Caki1 cells at 10^-5 M incubated for 48 hrs by sulforhodamine B assay; outline: as §1
[15] = test system: SN12C; assay: Growth inhibition of human SN12C cells at 10^-5 M incubated for 48 hrs by sulforhodamine B assay; outline: as §1
[16] = test system: OVCAR-3; assay: Growth inhibition of human OVCAR3 cells at 10^-5 M incubated for 48 hrs by sulforhodamine B assay; outline: as §1
[17] = test system: SK-MEL-5; assay: Growth inhibition of human SK-MEL-5 cells at 10^-5 M incubated for 48 hrs by sulforhodamine B assay; outline: as §1
[18] = test system: NCI/ADR-RES; assay: Growth inhibition of human NCI/ADR-RES cells at 10^-5 M incubated for 48 hrs by sulforhodamine B assay; outline: as §1
[19] = test system: SF-295; assay: Growth inhibition of human SF295 cells at 10^-5 M incubated for 48 hrs by sulforhodamine B assay; outline: as §1
[20] = test system: CCRF-CEM; assay: Growth inhibition of human CCRF-CEM cells at 10^-5 M incubated for 48 hrs by sulforhodamine B assay; outline: as §1
[21] = test system: NCI-H322M; assay: Growth inhibition of human NCI-H322M cells at 10^-5 M incubated for 48 hrs by sulforhodamine B assay; outline: as §1
[22] = test system: HCT-116; assay: Growth inhibition of human HCT116 cells at 10^-5 M incubated for 48 hrs by sulforhodamine B assay; outline: as §1
[23] = test system: COLO 205; assay: Growth inhibition of human COLO205 cells at 10^-5 M incubated for 48 hrs by sulforhodamine B assay; outline: as §1
[24] = test system: MDA-MB-435; assay: Growth inhibition of human MDA-MB-435 cells at 10^-5 M incubated for 48 hrs by sulforhodamine B assay; outline: as §1
[25] = test system: MOLT-4; assay: Growth inhibition of human MOLT4 cells at 10^-5 M incubated for 48 hrs by sulforhodamine B assay; outline: as §1
[26] = test system: RXF 393; assay: Growth inhibition of human RXF393 cells at 10^-5 M incubated for 48 hrs by sulforhodamine B assay; outline: as §1
[27] = test system: HT-29; assay: Growth inhibition of human HT-29 cells at 10^-5 M incubated for 48 hrs by sulforhodamine B assay; outline: as §1
[28] = test system: U-251; assay: Growth inhibition of human U251 cells at 10^-5 M incubated for 48 hrs by sulforhodamine B assay; outline: as §2
[29] = test system: IGROV-1; assay: Growth inhibition of human IGROV1 cells at 10^-5 M incubated for 48 hrs by sulforhodamine B assay; outline: as §1
[30] = test system: MCF7; assay: Growth inhibition of human MCF7 cells at 10^-5 M incubated for 48 hrs by sulforhodamine B assay; outline: as §1
[31] = test system: OVCAR-8; assay: Growth inhibition of human OVCAR8 cells at 10^-5 M incubated for 48 hrs by sulforhodamine B assay; outline: as §1
[32] = test system: SNB-19; assay: Growth inhibition of human SNB19 cells at 10^-5 M incubated for 48 hrs by sulforhodamine B assay; outline: as §1
[33] = test system: EKVX; assay: Growth inhibition of human EKVX cells at 10^-5 M incubated for 48 hrs by sulforhodamine B assay; outline: as §1
[34] = test system: DU-145; assay: Growth inhibition of human DU145 cells at 10^-5 M incubated for 48 hrs by sulforhodamine B assay; outline: as §1
[35] = test system: ACHN; assay: Growth inhibition of human ACHN cells at 10^-5 M incubated for 48 hrs by sulforhodamine B assay; outline: as §1
[36] = test system: SK-OV-3; assay: Growth inhibition of human SKOV3 cells at 10^-5 M incubated for 48 hrs by sulforhodamine B assay; outline: as §1
[37] = test system: SK-MEL-28; assay: Growth inhibition of human SK-MEL-28 cells at 10^-5 M incubated for 48 hrs by sulforhodamine B assay; outline: as §1
[38] = test system: M14; assay: Growth inhibition of human M14 cells at 10^-5 M incubated for 48 hrs by sulforhodamine B assay; outline: as §1
[39] = test system: K562; assay: Growth inhibition of human K562 cells at 10^-5 M incubated for 48 hrs by sulforhodamine B assay; outline: as §1
[40] = test system: T47D; assay: Growth inhibition of human T47D cells at 10^-5 M incubated for 48 hrs by sulforhodamine B assay; outline: as §2
[41] = test system: HCT-15; assay: Growth inhibition of human HCT15 cells at 10^-5 M incubated for 48 hrs by sulforhodamine B assay; outline: as §1
[42] = test system: PC-3; assay: Growth inhibition of human PC3 cells at 10^-5 M incubated for 48 hrs by sulforhodamine B assay; outline: as §1
[43] = test system: UO-31; assay: Growth inhibition of human UO31 cells at 10^-5 M incubated for 48 hrs by sulforhodamine B assay; outline: as §2
[44] = test system: HOP-62; assay: Growth inhibition of human HOP62 cells at 10^-5 M incubated for 48 hrs by sulforhodamine B assay; outline: as §1
[45] = test system: LOX IMVI; assay: Growth inhibition of human LOXIMVI cells at 10^-5 M incubated for 48 hrs by sulforhodamine B assay; outline: as §1
[46] = test system: SNB-75; assay: Growth inhibition of human SNB75 cells at 10^-5 M incubated for 48 hrs by sulforhodamine B assay; outline: as §1
[47] = test system: SF-539; assay: Growth inhibition of human SF539 cells at 10^-5 M incubated for 48 hrs by sulforhodamine B assay; outline: as §1
[48] = test system: MDA-MB-231; assay: Growth inhibition of human MDA-MB-231 cells at 10^-5 M incubated for 48 hrs by sulforhodamine B assay; outline: as §1
[49] = test system: NCI-H226; assay: Growth inhibition of human NCI-H226 cells at 10^-5 M incubated for 48 hrs by sulforhodamine B assay; outline: as §1
[50] = test system: HCC 2998; assay: Growth inhibition of human HCC2998 cells at 10^-5 M incubated for 48 hrs by sulforhodamine B assay; outline: as §1
[51] = test system: OVCAR-4; assay: Growth inhibition of human OVCAR4 cells at 10^-5 M incubated for 48 hrs by sulforhodamine B assay; outline: as §1
[52] = test system: NCI-H460; assay: Growth inhibition of human NCI-H460 cells at 10^-5 M incubated for 48 hrs by sulforhodamine B assay; outline: as §1
[53] = test system: UACC-257; assay: Growth inhibition of human UACC257 cells at 10^-5 M incubated for 48 hrs by sulforhodamine B assay; outline: as §2
[54] = test system: NCI-H23; assay: Growth inhibition of human NCI-H23 cells at 10^-5 M incubated for 48 hrs by sulforhodamine B assay; outline: as §1
[55] = test system: HOP-92; assay: Growth inhibition of human HOP92 cells at 10^-5 M incubated for 48 hrs by sulforhodamine B assay; outline: as §1
[56] = test system: UACC-62; assay: Growth inhibition of human UACC62 cells at 10^-5 M incubated for 48 hrs by sulforhodamine B assay; outline: as §2
[57] = test system: Hs-578T; assay: Growth inhibition of human Hs 578T cells at 10^-5 M incubated for 48 hrs by sulforhodamine B assay; outline: as §1
[58] = test system: 786-0; assay: Growth inhibition of human 786-0 cells at 10^-5 M incubated for 48 hrs by sulforhodamine B assay; outline: as §1

Measured: growth inhibition (GI)

COC(=O)C[C@H]1C(C)(C)[C@H](OC(=O)C(C)C)[C@@H]2[C@@H](OC(=O)C(C)C)[C@@]34O[C@]2(O)[C@]1(C)[C@H]3CC[C@]1(C)[C@H]4CC(=O)O[C@H]1c1ccoc1
inactive: all assays above

CC[C@H](C)C(=O)O[C@@H]1[C@H]2C(=O)[C@](C)([C@H]3CC[C@@]4(C)[C@H](c5ccoc5)OC(=O)C[C@]45O[C@]35[C@@H]2OC(=O)C(C)C)[C@@H](CC(=O)OC)C1(C)C
inactive: all assays above
